From ChEMBL document CHEMBL4020827, “Targeting Multiple Effector Pathways in Pancreatic Ductal Adenocarcinoma with a G-Quadruplex-Binding Small Molecule” (J Med Chem, 2018)

Tests used:
CAPAN-1 = assay: Growth inhibition of human Capan1 cells after 96 hrs by SRB assay; type: functional, cell-based; conditions: CAPAN-1, 96 h
In short: (§1)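 Cell lines kept at 37 °C, 5% CO2 in medium with 10% FBS and 2 mM L-glutamine. Compound dissolved in water, filter-sterilised, 10 mM stock diluted into media. Growth read by 96 h sulforhodamine B assay, absorbance at 540 nm. IC50 taken from mean absorbance per concentration as % of untreated wells, >3 individual determinations with standard deviations.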

BXPC-3 = assay: Growth inhibition of human BxPC3 cells after 96 hrs by SRB assay; type: functional, cell-based; conditions: BXPC-3, 96 h; in short: as §1
MIA PaCa-2 [1] = assay: Antitumor activity against human MIAPaCa2 cells xenografted in CD-1 nude mouse assessed as change in tumor volume at 15 mg/kg, iv administered twice weekly for 4 weeks measured on day 29 relative to control; type: functional
In short: (§2)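 Female CD-1 nude mice (2-3 months, 20−25 g) given 5 x 10^6 MIA PaCa-2 cells subcutaneously in right flank with Matrigel; dosing began once tumors were established (approx. 13 days, mean 0.05 cm3). Eight mice/group, IV in saline twice weekly for 28 days (8 doses) against a saline group. Tumors measured by calliper (length × width × height × π/6), with body weight. Student's t test.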

MIA PaCa-2 [2] = assay: Antitumor activity against human MIAPaCa2 cells xenografted in CD-1 nude mouse assessed as change in tumor volume at 15 mg/kg, iv administered twice weekly for 4 weeks measured on day 62 relative to control; type: functional; in short: as §2
Homo sapiens = species: Homo sapiens; assay: Binding affinity to 5'-FAM/3'-TAMRA labeled human telomeric F21T G-quadruplex DNA assessed as change in melting temperature at 1 uM by FRET assay
In short: (§3)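 FRET melting with FAM/TAMRA dual-labelled oligonucleotides at 400 nM, annealed at 95 °C for 10 min in 60 mM potassium cacodylate pH 7.4 and slowly cooled. Ligand final 1 μM; solution contains 50 mM K+. Fluorescence read every 0.5 °C over 30–100 °C with 30 s hold, excitation 450–495 nm and emission 515–545 nm. ΔTm from curve fitting, triplicate measurements.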

[3] = Binding affinity to 5'-FAM/3'-TAMRA labeled HSP90A promoter G-quadruplex DNA (unknown origin) assessed as change in melting temperature at 1 uM by FRET assay
In short: (§4)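 FRET melting of FAM/TAMRA dual-labelled promoter G4 oligonucleotides, 400 nM, annealed at 95 °C for 10 min in 60 mM potassium cacodylate (pH 7.4) then cooled to RT. Ligand at 1 μM in solution with 50 mM K+. Fluorescence (ex 450–495, em 515–545 nm) read every 0.5 °C over 30–100 °C with a 30 sec hold per step. ΔTm from curve fitting; triplicate measurements.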

[4] = Binding affinity to 5'-FAM/3'-TAMRA labeled HSP90B promoter G-quadruplex DNA (unknown origin) assessed as change in melting temperature at 1 uM by FRET assay; in short: as §3
[5] = Binding affinity to 5'-FAM/3'-TAMRA labeled KRAS21 promoter G-quadruplex DNA (unknown origin) assessed as change in melting temperature at 1 uM by FRET assay; in short: as §4
[6] = Binding affinity to 5'-FAM/3'-TAMRA labeled KRAS32 promoter G-quadruplex DNA (unknown origin) assessed as change in melting temperature at 1 uM by FRET assay; in short: as §4
[7] = Binding affinity to 5'-FAM/3'-TAMRA labeled BCL2 promoter G-quadruplex DNA (unknown origin) assessed as change in melting temperature at 1 uM by FRET assay; in short: as §3
[8] = Binding affinity to 5'-FAM/3'-TAMRA labeled T-loop duplex DNA (unknown origin) assessed as change in melting temperature at 1 uM by FRET assay; in short: as §3
A549 = assay: Growth inhibition of human A549 cells after 96 hrs by SRB assay; type: functional, cell-based; conditions: A549, 96 h; in short: as §1
MIA PaCa-2 [9] = assay: Growth inhibition of human MIAPaCa2 cells after 96 hrs by SRB assay; type: functional, cell-based; conditions: MIA PaCa-2, 96 h; in short: as §1
[10] = Binding affinity to 5'-FAM/3'-TAMRA labeled human telomeric F21T G-quadruplex DNA by fluorescence anisotropy titration method
[11] = Selectivity index, ratio of IC50 for human WI38 cells to IC50 for human MIAPaCa2 cells; type: functional
In short: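 SRB growth-inhibition assay over 96 h with compounds dissolved in water; cells grown in 10 % FBS at 37 °C, 5% CO2. Absorbance at 540 nm as a percentage of untreated wells gives the IC50. Values are averages of >3 determinations, with the ratio taken as WI-38 IC50 over MIA PaCa-2 IC50.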

[12] = Toxicity in iv dosed CD-1 nude mouse assessed as death measured up to 72 hrs; type: organism-based; conditions: in vivo
In short: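 CD1 nude mice, two per group, given single IV doses in saline (10, 20, 30, 35, 40, 45, 50 and 60 mg/kg), with repeat dosing weekly. Watched for adverse effects for up to 72 h. Tolerated dose taken as highest cohort in which all mice survived without observed ill-effects.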

Structure (SMILES)	IC50 (CAPAN-1)	IC50 (BXPC-3)	Activity (MIA PaCa-2 [1])	Activity (MIA PaCa-2 [2])	ΔTm (Homo sapiens)	ΔTm [3]	ΔTm [4]	ΔTm [5]	ΔTm [6]	ΔTm [7]	ΔTm [8]	IC50 (A549)	IC50 (MIA PaCa-2 [9])	Kd [10]	Ratio IC50 [11]	MTD at 72 h [12]
Nc1ccn([C@@H]2O[C@H](CO)[C@@H](O)C2(F)F)c(=O)n1 [GEMCITABINE]	19 nM	6 nM	-66.7%	-61.7%	–	–	–	–	–	–	–	–	–	–	–	–
CN1CCN(CCCNc2cc3c4c(c(NCCCN5CCN(C)CC5)cc5c4c2C(=O)N(CCCN2CCOCC2)C5=O)C(=O)N(CCCN2CCOCC2)C3=O)CC1	–	–	-66.7%	-56.7%	26.6 °C	33.1 °C	28.6 °C	22.5 °C	19.8 °C	26.4 °C	4.9 °C	19 nM	11 nM	20 nM	21	25 mg/kg
